From ChEMBL document CHEMBL4823321, “Improving the Adjuvanticity of Small Molecule Immune Potentiators Using Covalently Linked NF-κB Modulators” (ACS Med Chem Lett, 2021)
Active and inactive are the calls of the source. The rule behind the calls is not given here.

Columns and labels:
BMDC = assay: Modulator activity at NF-kappaB in C57BL/6 mouse BMDC cells assessed as increase in cell surface CD40 expression at 200 nM measured after 8 hrs by FACS analysis; format: cell-based; conditions: filed as modulator
In short: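 Murine bone-marrow-derived dendritic cells incubated 8 h with compounds at 200 nM; cells stained for surface CD40 and quantified by flow cytometry.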

[1] = target: TLR7 and TLR8 (Mus musculus) (UniProt P58681+P58682); assay: Agonist activity at TLR7/8 in mouse RAW-blue cells assessed as immune activation by measuring induction of NFkappaB activation at 500 nM measured after 24 hrs by quanti-blue SEAP reporter gene-based assay; format: cell-based; conditions: filed as agonist
TLR7 and TLR8 (Mus musculus), sequence (P58681 whole entry, looked up): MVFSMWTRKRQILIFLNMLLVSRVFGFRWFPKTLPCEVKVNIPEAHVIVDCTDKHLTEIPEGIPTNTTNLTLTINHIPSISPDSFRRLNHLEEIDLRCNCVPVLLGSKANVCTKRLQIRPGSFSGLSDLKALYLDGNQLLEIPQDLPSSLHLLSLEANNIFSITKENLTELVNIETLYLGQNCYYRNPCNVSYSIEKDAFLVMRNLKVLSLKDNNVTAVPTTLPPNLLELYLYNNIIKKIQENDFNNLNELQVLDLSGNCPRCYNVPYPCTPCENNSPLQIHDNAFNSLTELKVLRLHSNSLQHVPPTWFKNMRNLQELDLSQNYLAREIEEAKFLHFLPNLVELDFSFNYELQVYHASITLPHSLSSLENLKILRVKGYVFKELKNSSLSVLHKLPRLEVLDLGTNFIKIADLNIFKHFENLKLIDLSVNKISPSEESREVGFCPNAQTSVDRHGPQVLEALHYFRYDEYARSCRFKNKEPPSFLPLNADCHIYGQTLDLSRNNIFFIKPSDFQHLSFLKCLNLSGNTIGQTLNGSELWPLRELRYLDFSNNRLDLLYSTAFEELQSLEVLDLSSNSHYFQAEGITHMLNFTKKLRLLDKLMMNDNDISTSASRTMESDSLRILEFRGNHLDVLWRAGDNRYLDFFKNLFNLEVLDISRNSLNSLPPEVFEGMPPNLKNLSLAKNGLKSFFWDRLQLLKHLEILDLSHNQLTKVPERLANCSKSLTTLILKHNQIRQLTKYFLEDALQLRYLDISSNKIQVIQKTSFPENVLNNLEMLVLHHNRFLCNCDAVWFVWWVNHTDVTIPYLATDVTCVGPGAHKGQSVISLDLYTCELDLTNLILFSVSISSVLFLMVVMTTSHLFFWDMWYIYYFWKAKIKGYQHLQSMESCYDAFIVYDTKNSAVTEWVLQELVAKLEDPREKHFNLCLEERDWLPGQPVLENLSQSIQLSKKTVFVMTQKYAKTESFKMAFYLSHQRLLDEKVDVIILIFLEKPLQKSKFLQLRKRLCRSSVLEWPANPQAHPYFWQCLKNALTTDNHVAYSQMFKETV
TLR7 and TLR8 (Mus musculus), sequence (P58682 whole entry, looked up): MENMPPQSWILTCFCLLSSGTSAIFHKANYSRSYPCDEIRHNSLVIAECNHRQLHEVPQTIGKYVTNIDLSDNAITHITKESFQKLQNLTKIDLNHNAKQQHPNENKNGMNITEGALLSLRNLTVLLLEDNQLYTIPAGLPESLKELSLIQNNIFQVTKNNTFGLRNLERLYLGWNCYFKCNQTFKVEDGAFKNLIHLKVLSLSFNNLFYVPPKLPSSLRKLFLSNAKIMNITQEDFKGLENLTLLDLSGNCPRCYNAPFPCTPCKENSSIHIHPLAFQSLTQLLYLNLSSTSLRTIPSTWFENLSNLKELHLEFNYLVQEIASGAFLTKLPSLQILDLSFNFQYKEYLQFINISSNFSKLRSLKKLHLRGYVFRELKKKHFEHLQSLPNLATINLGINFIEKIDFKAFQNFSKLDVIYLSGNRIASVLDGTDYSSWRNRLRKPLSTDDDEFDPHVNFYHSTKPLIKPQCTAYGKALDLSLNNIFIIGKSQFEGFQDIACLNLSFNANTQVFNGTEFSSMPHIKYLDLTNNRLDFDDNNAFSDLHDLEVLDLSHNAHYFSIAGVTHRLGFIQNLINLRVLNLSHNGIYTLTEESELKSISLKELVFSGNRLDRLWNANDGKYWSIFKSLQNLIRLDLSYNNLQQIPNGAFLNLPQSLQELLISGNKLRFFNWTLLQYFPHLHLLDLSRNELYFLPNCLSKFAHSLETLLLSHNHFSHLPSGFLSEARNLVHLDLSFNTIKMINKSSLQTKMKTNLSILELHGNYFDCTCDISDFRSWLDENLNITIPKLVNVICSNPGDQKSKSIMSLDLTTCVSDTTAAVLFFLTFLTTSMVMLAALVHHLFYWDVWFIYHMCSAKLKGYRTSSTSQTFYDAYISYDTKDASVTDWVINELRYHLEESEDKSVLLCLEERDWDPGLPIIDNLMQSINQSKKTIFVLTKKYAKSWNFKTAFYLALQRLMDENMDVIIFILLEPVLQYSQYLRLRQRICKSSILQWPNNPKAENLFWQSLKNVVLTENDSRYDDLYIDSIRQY
In short: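 RAW-Blue macrophages exposed to compounds at 500 nM for 24 h at 37 °C; NF-κB-driven reporter read-out; triplicate samples; one-way ANOVA against TLR7/8 SMIP.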

[2] = Toxicity in C57BL/6 mouse BMDC cells assessed as induction of inflammation by measuring increase in IL-6 secretion at 200 nM measured after 8 hrs by ELISA; format: cell-based; conditions: 0.2 µM
In short: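 Murine bone-marrow-derived dendritic cells incubated 8 h with compounds at 200 nM; secreted IL-6 quantified by ELISA; triplicate; one-way ANOVA versus TLR7/8 SMIP.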

Splenocyte = assay: Induction of innate immunity in C57BL/6 mouse naive splenocyte assessed as increase in cell proliferation at 3 uM measured after 48 hrs by MTT assay; format: functional, tissue-based
In short: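 Naive splenocytes incubated 48 h with compounds to assess proliferation.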

[3] = Systemic toxicity in CT26 cells xenografted BALB/c mouse tumor model assessed as increase in serum TNF-alpha level at 20 nmol, IT and measured after 2 hrs; format: cell-based; conditions: in vivo, other
In short: (§1)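 Subcutaneous CT-26 tumors established for 11 days, then compounds given by peritumoral injection; serum collected 2 h later for TNF-α and IL-6.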

[4] = Systemic toxicity in CT26 cells xenografted BALB/c mouse tumor model assessed as increase in serum IL-6 level at 20 nmol, IT and measured after 2 hrs; format: cell-based; conditions: in vivo, other; in short: as §1
[5] = Systemic toxicity in CT26 cells xenografted BALB/c mouse tumor model assessed as reduction in white blood count in peripheral blood at 20 nmol, IT and measured after 24 hrs by hematological analysis; format: cell-based; conditions: in vivo, other
In short: (§2)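 Subcutaneous CT-26 tumors established for 11 days, then compounds given peritumorally; peripheral blood collected 24 h later for hematological analysis of white blood cell and lymphocyte counts.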

[6] = Systemic toxicity in CT26 cells xenografted BALB/c mouse tumor model assessed as reduction in lymphocyte count in peripheral blood at 20 nmol, IT and measured after 24 hrs by hematological analysis; format: cell-based; conditions: in vivo, other; in short: as §2
RAW264.7 [7] = assay: Antioxidant activity in mouse RAW264.7 cells assessed as reduction in intracellular ROS level measured after 16 hrs by CM-H2DCFDA based flow cytometry analysis relative to TLR7/8 SMIP; format: functional
In short: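 RAW macrophages incubated with compounds for 16 h, then loaded with CM-H2DCFDA; intracellular ROS fluorescence quantified by flow cytometry.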

RAW264.7 [8] = assay: Inhibition of NO production in mouse RAW264.7 cells at 500 nM incubated for 16 hrs by Griess reagent based analysis; format: functional, cell-based
In short: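 Nitrite measured with Griess reagent in supernatants of RAW macrophages incubated 16 h with 500 nM compounds; triplicate; one-way ANOVA versus TLR7/8 SMIP.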

RAW264.7 [9] = assay: Inhibition of COX-2 expression in mouse RAW264.7 cells at 500 nM incubated for 16 hrs by western blot analysis; format: functional, cell-based
In short: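 After 16 h with 500 nM compounds, RAW macrophages were lysed; proteins separated by SDS-PAGE, transferred to membrane and probed with anti-COX-2 antibody; triplicate.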

RAW264.7 [10] = assay: Inhibition of iNOS expression in mouse RAW264.7 cells at 500 nM incubated for 16 hrs by western blot analysis; format: functional, cell-based
CT26 = assay: Antitumor activity against mouse CT26 cells xenografted in BALB/c mouse assessed as survival rate at 20 nmol, IT administered on day 15,19 and 23 and measured on day 35; format: functional
In short: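 Subcutaneous CT-26 colon carcinoma in mice. Once tumors were established at day 11, […], compounds were given by peritumoral injection, then three more injections every 4 days. Tumor size was measured every alternate day. Animals were euthanized when a tumor reached 20 mm in any linear dimension. Kaplan–Meier survival was followed until day 35.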

[11] = Systemic toxicity in C57BL/6 mouse assessed as increase in serum TNF-alpha level administered intramuscularly in presence of ovalbumin measured after 1 hr; conditions: in vivo, im
In short: (§3)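 Mice vaccinated with ovalbumin admixed with adjuvant in PBS, i.m.; serum collected 1 h after injection for IL-6 and TNF-α; one-way ANOVA versus PBS control.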

Mus musculus [12] = assay: Immuno-adjuvant activity in C57BL/6 mouse assessed as increase in levels of anti-OVA Ig (A+G+M) administered intramuscularly on day 1 and as booster dose on day 14 in presence of ovalbumin and measured on day 28 by ELISA; format: functional, organism-based; conditions: time 28.0 day
In short: (§4)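 Ovalbumin plus adjuvant in PBS given i.m., boosted on day 14; sera collected at sacrifice on day 28 and anti-OVA antibodies measured; one-way ANOVA versus PBS control.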

Mus musculus [13] = assay: Induction of T-cell immunity in C57BL/6 mouse splenocytes assessed as increase in CD3+CD8+ tetramer administered intramuscularly on day 1 and as booster dose on day 14 in presence of ovalbumin and SINFEKL MHC specific tetramer measured on day 28 by flow cytometric analysis; format: functional, cell-based; conditions: time 28.0 day
[14] = Systemic toxicity in C57BL/6 mouse assessed as increase in serum IL-6 level administered intramuscularly in presence of ovalbumin measured after 1 hr; conditions: in vivo, im; in short: as §3
Mus musculus [15] = assay: Immuno-adjuvant activity in C57BL/6 mouse assessed as increase in levels of anti-OVA IgG administered intramuscularly on day 1 and as booster dose on day 14 in presence of ovalbumin and measured on day 28 by ELISA; format: functional, organism-based; conditions: time 28.0 day; in short: as §4
Mus musculus [16] = assay: Immuno-adjuvant activity in C57BL/6 mouse assessed as increase in levels of anti-OVA IgA administered intramuscularly on day 1 and as booster dose on day 14 in presence of ovalbumin and measured on day 28 by ELISA; format: functional, organism-based; conditions: time 28.0 day

Row | SMILES | Activity (BMDC) | Activity [1] | Activity [2] | Activity (Splenocyte) | Activity [3] | Activity [4] | Activity [5] | Activity [6] | inhibition (INH) (RAW264.7 [7]) [%] | inhibition (RAW264.7 [8]) | inhibition (RAW264.7 [9]) | inhibition (RAW264.7 [10]) | Survival (CT26; time 35 day) [%] | Activity [11] | Activity (Mus musculus [12]) | Activity (Mus musculus [13]) | Activity [14] | Activity (Mus musculus [15]) | Activity (CT26; time 35.0 day) | Activity (Mus musculus [16])
1 | CCCCc1nc2c(N)nc3ccccc3c2n1Cc1ccccc1 | Active | Active | Toxic | Active | Toxic | Toxic | Toxic | Toxic | – | – | – | – | – | – | – | – | – | – | – | –
2 | CCOCc1nc2c(N)nc3ccccc3c2n1CC(C)(C)O [RESIQUIMOD] | – | – | – | – | Toxic | Toxic | Toxic | Toxic | – | – | – | – | – | – | – | – | – | – | – | –
3 | CCCCCCCCCCCCCCCCCC(=O)NCCCCOn1c(CCCC)nc2c(N)nc3ccccc3c21 [TELRATOLIMOD] | – | – | – | – | Non-Toxic | Non-Toxic | Non-Toxic | Non-Toxic | – | – | – | – | – | – | – | – | – | – | – | –
4 | CCCCc1nc2c(N)nc3ccccc3c2n1Cc1ccc(CNC(=O)c2cc(-c3ccc(O)cc3)ccc2O)cc1 | Active | Active | Toxic | Active | – | Non-Toxic | – | Non-Toxic | 50 | Active | inactive | Active | – | – | – | – | – | – | – | –
5 | CCCCc1nc2c(N)nc3ccccc3c2n1Cc1ccc(CNC(=O)NCCCNC(=O)/C=C/c2ccc(O)c(OC)c2)cc1 | Active | Active | Non-Toxic | Active | Toxic | Toxic | Toxic | Toxic | 50 | Active | inactive | Active | 80 | – | – | – | – | – | – | –
6 | CCCCc1nc2c(N)nc3ccccc3c2n1Cc1ccc(CNC(=O)NCCc2ccc(O)c(O)c2)cc1 | Active | Active | Non-Toxic | Active | Non-Toxic | Non-Toxic | Non-Toxic | Non-Toxic | 50 | Active | inactive | Active | – | Non-Toxic | Active | inactive | Non-Toxic | Active | – | –
7 | CCCCc1nc2c(N)nc3ccccc3c2n1Cc1ccc(CNC(=O)NCCCCCC(=O)NCc2ccc(O)c(OC)c2)cc1 | Active | Active | Non-Toxic | Active | Non-Toxic | Non-Toxic | Non-Toxic | Non-Toxic | 50 | Active | inactive | Active | – | Non-Toxic | Active | inactive | Non-Toxic | Active | Active | Active
8 | CCCCc1nc2c(N)nc3ccccc3c2n1Cc1ccc(CNC(=O)c2ccc(-c3cccc(O)c3)cc2O)cc1 | Active | Active | Toxic | Active | Non-Toxic | Non-Toxic | Non-Toxic | Non-Toxic | 50 | Active | inactive | Active | – | – | – | – | – | – | – | –
9 | CCCCc1nc2c(N)nc3ccccc3c2n1Cc1ccc(CNC(=O)c2cccc(-c3cccc(O)c3)c2)cc1 | Active | Active | Non-Toxic | Active | Non-Toxic | Non-Toxic | Non-Toxic | Non-Toxic | 50 | Active | inactive | Active | – | Non-Toxic | – | inactive | Non-Toxic | – | – | –
